pIC50, pKi: −log10 of the molar value. In brackets after ≈: the same amount, converted by molar mass. Activity calls are given as the source filed them. The calls are words filed in the database; no cut-off is given here.
Columns and labels:
[1] = target: T1, Serine/threonine-protein kinase PAK 4 (Homo sapiens, UniProt O96013); test: Binding affinity to N-terminal GST-tagged recombinant human PAK4 kinase domain expressed in Escherichia coli using KKRNRRLSVA as substrate preincubated for 10 mins followed by ATP addition measured after 60 mins by FRET-based Z'Lyte assay
Target sequence in this assay (O96013 whole entry, the tested form may be a part): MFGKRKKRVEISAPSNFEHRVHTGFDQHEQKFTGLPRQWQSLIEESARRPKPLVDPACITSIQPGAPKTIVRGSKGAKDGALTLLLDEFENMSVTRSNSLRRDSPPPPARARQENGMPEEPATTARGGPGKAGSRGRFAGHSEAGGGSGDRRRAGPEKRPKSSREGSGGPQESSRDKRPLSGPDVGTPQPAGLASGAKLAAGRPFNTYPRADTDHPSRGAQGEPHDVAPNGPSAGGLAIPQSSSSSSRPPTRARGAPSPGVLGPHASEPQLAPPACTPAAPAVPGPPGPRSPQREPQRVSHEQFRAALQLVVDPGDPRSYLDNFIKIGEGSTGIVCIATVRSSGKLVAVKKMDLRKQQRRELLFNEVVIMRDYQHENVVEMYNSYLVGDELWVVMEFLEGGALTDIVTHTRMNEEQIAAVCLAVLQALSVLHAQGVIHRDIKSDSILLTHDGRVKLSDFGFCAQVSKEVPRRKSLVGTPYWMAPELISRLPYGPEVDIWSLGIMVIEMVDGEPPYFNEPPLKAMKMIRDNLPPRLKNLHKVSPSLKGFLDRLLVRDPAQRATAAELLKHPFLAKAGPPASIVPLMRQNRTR

[2] = target: Serine/threonine-protein kinase PAK 1 (Homo sapiens, UniProt Q13153); test: Binding affinity to N-terminal GST-His-tagged recombinant human PAK1 kinase domain expressed in Escherichia coli BL21 using KKRNRRLSVA as sustrate preincubated for 10 mins followed by ATP addition measured after 60 mins by FRET-based Z'Lyte assay
[3] = target: T2, Serine/threonine-protein kinase PAK 6 (Homo sapiens, UniProt Q9NQU5); test: Inhibition of PAK6 (unknown origin) at 0.1 uM
[4] = target: T2, Serine/threonine-protein kinase PAK 6; test: Inhibition of PAK6 (unknown origin)
[5] = Plasma protein binding in human plasma; assay type: ADME, cell-free; settings: read-out: PPB (converted)
[6] = target: Serine/threonine-protein kinase PAK 2 (Homo sapiens, UniProt Q13177); test: Inhibition of PAK2 (unknown origin)
[7] = Antimigratory activity in human MDA-MB-436 cells assessed as reduction in wound density at >10 uM after 1 to 24 hrs by wound healing assay; assay type: functional; set-up: scale not given: the % may be the effect or the level left
Method in brief: (§1)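 Monolayer of 40 000 cells per well, grown overnight, scratched with WoundMaker, washed twice with warm medium, then given medium with DMSO or compound (0.1, 1, 10, 50 μM). Relative wound density from phase-contrast time-lapse images, collected and quantified every 2 h on IncuCyte.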

[8] = Antiinvasive activity against human MCF10A cells harboring PIK3CA H1047R mutant assessed as reduction of wound density at 10 uM after 48 hrs by matrigel assay; assay type: functional, MCF-10A; set-up: scale not given: the % may be the effect or the level left
[9] = target: T3, Serine/threonine-protein kinase PAK 5 (Homo sapiens, UniProt Q9P286); test: Inhibition of PAK5 (unknown origin) at 0.1 uM
MDA-MB-436 [10] = test: Antiinvasive activity against human MDA-MB-436 cells assessed as complete wound closure at 0.1 to 50 uM after 80 hrs by matrigel assay; assay type: functional, cell-based
[11] = Cytotoxicity against human MDA-MB-436 cells assessed as reduction in cell viability at 10 uM after 24 to 48 hrs by Celltiter-glo luminescence assay; assay type: functional
Method in brief: (§2)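 Cells sparsely plated in 96-well plates and allowed to adhere, then given DMSO or compound (0.1, 1, 10, 50 μM) for 24 and 48 h. Metabolically active cells quantified by CellTiter-Glo luminescence. MDA-MB-436 grown in DMEM/10% FBS; MCF10A PIK3CA (one endogenous H1047R allele) in DMEM/F12 with 5% horse serum, insulin, hydrocortisone.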

[12] = target: T3, Serine/threonine-protein kinase PAK 5; test: Inhibition of PAK5 (unknown origin)
[13] = target: Mitogen-activated protein kinase kinase kinase kinase 4 (Homo sapiens) (UniProt O95819); test: Inhibition of MAP4K4 (unknown origin) at 1 uM
[14] = Thermodynamic solubility of the compound; assay type: physicochemical; settings: read-out: Therm_solubility
[15] = Lipophilicity, log D of the compound at pH 7.4; assay type: physicochemical; settings: buffer
[16] = Cytotoxicity against human MCF10A cells harboring PIK3CA H1047R mutant cells assessed as reduction in cell viability at 10 uM after 24 to 48 hrs by Celltiter-glo luminescence assay; assay type: functional, MCF-10A; method in brief: as §2
[17] = target: Mitogen-activated protein kinase kinase kinase kinase 5 (Homo sapiens) (UniProt Q9Y4K4); test: Inhibition of KHS1 (unknown origin) at 1 uM
[18] = Apparent permeability across apical to basolateral side in MDCK cells; assay type: ADME, cell-based, Canis lupus familiaris; settings: dog
MDA-MB-436 [19] = test: Cytotoxicity against human MDA-MB-436 cells assessed as reduction in cell viability at 50 uM after 24 to 48 hrs by Celltiter-glo luminescence assay; assay type: functional, cell-based; method in brief: as §2
[20] = Antiinvasive activity against human MDA-MB-436 cells assessed as reduction of wound density at 1 uM after 80 hrs by matrigel assay; assay type: functional; set-up: scale not given: the % may be the effect or the level left
[21] = target: T4, Tyrosine-protein kinase JAK3 (Homo sapiens) (UniProt P52333); test: Inhibition of JAK3 (unknown origin) at 1 uM
T4 sequence (whole entry): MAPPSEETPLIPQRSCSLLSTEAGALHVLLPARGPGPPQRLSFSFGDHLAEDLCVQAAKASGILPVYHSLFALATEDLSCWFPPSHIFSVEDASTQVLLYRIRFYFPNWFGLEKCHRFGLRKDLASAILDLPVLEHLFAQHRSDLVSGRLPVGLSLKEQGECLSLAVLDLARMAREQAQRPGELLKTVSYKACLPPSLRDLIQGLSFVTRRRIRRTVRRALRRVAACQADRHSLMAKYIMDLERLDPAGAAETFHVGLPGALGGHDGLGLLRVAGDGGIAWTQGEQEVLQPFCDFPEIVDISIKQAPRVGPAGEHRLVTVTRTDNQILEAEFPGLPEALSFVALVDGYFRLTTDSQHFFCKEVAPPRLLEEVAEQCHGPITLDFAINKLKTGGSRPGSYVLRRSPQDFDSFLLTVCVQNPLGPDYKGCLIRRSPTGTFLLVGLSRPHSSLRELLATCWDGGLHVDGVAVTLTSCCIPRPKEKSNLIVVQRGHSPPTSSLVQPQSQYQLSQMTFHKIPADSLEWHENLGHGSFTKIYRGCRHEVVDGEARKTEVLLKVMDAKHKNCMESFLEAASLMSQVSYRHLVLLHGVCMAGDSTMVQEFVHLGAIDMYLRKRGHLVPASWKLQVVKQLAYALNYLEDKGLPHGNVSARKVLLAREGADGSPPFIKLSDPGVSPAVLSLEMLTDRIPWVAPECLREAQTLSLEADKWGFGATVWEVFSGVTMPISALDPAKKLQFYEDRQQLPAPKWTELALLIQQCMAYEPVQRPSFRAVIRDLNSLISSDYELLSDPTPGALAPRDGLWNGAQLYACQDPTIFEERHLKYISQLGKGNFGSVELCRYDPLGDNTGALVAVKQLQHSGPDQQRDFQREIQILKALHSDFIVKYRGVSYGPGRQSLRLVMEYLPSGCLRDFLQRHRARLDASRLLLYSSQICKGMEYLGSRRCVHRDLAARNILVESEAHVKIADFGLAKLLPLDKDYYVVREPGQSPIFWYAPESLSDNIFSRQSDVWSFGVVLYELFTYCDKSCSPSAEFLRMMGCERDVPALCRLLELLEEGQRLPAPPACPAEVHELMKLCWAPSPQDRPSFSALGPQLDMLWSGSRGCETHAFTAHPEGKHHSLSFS

[22] = target: T1, Serine/threonine-protein kinase PAK 4; test: Inhibition of PAK4 (unknown origin)
Target sequence in this assay (O96013 whole entry, the tested form may be a part): as the sequence (O96013 whole entry, the tested form may be a part) above

MDA-MB-436 [23] = test: Antiinvasive activity against human MDA-MB-436 cells assessed as reduction of wound density after 80 hrs by matrigel assay; assay type: functional, cell-based
[24] = target: T1, Serine/threonine-protein kinase PAK 4; settings: 0.1 uM
Target sequence in this assay (O96013 whole entry, looked up, the tested form may be a part): as the sequence (O96013 whole entry, the tested form may be a part) above

[25] = Kinetic solubility of the compound; assay type: physicochemical; settings: read-out: Kinetic_solubility
MCF-10A [26] = test: Antiinvasive activity against human MCF10A cells harboring PIK3CA H1047R mutant assessed as complete wound closure at 0.1 to 50 uM after 40 hrs by matrigel assay; assay type: functional, cell-based
MCF-10A [27] = test: Cytotoxicity against human MCF10A cells harboring PIK3CA H1047R mutant cells assessed as reduction in cell viability at 50 uM after 24 to 48 hrs by Celltiter-glo luminescence assay; assay type: functional, cell-based; method in brief: as §2
[28] = target: Serine/threonine-protein kinase PAK 3 (Homo sapiens, UniProt O75914); test: Inhibition of PAK3 (unknown origin)
Ephrin type-B receptor 1 = target: T5, Ephrin type-B receptor 1 (Homo sapiens, UniProt P54762); test: Inhibition of EphB1 (unknown origin)
T5 sequence (P54762 whole entry): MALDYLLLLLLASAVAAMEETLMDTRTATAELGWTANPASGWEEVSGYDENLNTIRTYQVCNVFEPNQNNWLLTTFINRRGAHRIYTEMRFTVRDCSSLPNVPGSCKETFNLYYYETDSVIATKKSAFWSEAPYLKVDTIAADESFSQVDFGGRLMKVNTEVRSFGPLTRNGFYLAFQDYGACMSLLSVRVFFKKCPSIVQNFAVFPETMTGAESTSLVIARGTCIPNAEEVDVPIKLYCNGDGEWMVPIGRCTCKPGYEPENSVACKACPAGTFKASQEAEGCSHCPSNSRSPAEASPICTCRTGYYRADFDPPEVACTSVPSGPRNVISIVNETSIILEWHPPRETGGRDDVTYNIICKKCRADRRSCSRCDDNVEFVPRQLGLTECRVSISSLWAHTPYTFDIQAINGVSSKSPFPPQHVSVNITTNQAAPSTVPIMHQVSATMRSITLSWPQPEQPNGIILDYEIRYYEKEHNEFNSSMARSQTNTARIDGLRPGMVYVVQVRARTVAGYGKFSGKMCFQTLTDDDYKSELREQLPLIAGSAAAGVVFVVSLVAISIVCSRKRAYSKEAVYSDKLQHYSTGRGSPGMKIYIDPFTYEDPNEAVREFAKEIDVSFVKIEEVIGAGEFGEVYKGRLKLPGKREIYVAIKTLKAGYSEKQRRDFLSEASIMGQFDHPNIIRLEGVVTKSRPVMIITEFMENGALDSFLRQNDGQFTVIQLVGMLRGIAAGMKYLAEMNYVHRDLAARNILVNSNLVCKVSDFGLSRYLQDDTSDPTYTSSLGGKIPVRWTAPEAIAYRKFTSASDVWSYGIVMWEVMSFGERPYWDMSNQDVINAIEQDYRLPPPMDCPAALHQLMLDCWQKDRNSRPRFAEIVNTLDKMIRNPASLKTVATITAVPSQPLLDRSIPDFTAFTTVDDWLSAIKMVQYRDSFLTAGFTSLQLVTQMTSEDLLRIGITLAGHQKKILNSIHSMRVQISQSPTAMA

[29] = target: Mitogen-activated protein kinase kinase kinase 14 (Homo sapiens) (UniProt Q99558); test: Inhibition of NIK (unknown origin) at 1 uM
[30] = Antimigratory activity in human MCF10A cells harboring PIK3CA H1047R mutant assessed as reduced wound density at >10 uM after 20 hrs by wound healing assay; assay type: functional, MCF-10A; set-up: scale not given: the % may be the effect or the level left; method in brief: as §1
[31] = target: Misshapen-like kinase 1 (Homo sapiens) (UniProt Q8N4C8); test: Inhibition of MINK1 (unknown origin) at 1 uM
[32] = target: T1, Serine/threonine-protein kinase PAK 4; test: Inhibition of PAK4 (unknown origin) at 1 uM
Target sequence in this assay (O96013 whole entry, looked up, the tested form may be a part): as the sequence (O96013 whole entry, the tested form may be a part) above

[33] = target: Misshapen-like kinase 1 (Homo sapiens) (UniProt Q8N4C8); test: Inhibition of MINK1 (unknown origin) at 10 uM
[34] = target: Mitogen-activated protein kinase kinase kinase 14 (Homo sapiens) (UniProt Q99558); test: Inhibition of NIK (unknown origin) at 10 uM
[35] = target: T1, Serine/threonine-protein kinase PAK 4; settings: 10 uM
Target sequence in this assay (O96013 whole entry, looked up, the tested form may be a part): as the sequence (O96013 whole entry, the tested form may be a part) above

[36] = target: Mitogen-activated protein kinase kinase kinase kinase 4 (Homo sapiens) (UniProt O95819); test: Inhibition of MAP4K4 (unknown origin) at 10 uM
[37] = target: Mitogen-activated protein kinase kinase kinase kinase 5 (Homo sapiens) (UniProt Q9Y4K4); test: Inhibition of KHS1 (unknown origin) at 10 uM
[38] = target: T4, Tyrosine-protein kinase JAK3 (Homo sapiens); test: Inhibition of JAK3 (unknown origin) at 10 uM

Serine/threonine-protein kinase PAK 1, sequence (Q13153 whole entry, the tested form may be a part): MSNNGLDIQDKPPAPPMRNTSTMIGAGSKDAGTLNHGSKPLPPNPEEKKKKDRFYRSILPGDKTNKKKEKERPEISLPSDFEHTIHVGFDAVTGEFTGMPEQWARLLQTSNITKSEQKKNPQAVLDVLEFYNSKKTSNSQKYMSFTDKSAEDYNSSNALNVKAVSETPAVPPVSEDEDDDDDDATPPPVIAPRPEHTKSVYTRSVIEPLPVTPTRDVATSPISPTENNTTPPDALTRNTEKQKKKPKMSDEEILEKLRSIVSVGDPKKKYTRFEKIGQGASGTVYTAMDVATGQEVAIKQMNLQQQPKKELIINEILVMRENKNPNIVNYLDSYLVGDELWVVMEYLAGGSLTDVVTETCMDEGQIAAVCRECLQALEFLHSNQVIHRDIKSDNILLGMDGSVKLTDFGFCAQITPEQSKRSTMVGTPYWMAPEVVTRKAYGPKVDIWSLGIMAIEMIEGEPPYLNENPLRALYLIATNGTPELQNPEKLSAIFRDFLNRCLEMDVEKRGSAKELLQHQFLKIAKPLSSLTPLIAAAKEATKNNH
Misshapen-like kinase 1 (Homo sapiens), sequence (Q8N4C8 whole entry, looked up): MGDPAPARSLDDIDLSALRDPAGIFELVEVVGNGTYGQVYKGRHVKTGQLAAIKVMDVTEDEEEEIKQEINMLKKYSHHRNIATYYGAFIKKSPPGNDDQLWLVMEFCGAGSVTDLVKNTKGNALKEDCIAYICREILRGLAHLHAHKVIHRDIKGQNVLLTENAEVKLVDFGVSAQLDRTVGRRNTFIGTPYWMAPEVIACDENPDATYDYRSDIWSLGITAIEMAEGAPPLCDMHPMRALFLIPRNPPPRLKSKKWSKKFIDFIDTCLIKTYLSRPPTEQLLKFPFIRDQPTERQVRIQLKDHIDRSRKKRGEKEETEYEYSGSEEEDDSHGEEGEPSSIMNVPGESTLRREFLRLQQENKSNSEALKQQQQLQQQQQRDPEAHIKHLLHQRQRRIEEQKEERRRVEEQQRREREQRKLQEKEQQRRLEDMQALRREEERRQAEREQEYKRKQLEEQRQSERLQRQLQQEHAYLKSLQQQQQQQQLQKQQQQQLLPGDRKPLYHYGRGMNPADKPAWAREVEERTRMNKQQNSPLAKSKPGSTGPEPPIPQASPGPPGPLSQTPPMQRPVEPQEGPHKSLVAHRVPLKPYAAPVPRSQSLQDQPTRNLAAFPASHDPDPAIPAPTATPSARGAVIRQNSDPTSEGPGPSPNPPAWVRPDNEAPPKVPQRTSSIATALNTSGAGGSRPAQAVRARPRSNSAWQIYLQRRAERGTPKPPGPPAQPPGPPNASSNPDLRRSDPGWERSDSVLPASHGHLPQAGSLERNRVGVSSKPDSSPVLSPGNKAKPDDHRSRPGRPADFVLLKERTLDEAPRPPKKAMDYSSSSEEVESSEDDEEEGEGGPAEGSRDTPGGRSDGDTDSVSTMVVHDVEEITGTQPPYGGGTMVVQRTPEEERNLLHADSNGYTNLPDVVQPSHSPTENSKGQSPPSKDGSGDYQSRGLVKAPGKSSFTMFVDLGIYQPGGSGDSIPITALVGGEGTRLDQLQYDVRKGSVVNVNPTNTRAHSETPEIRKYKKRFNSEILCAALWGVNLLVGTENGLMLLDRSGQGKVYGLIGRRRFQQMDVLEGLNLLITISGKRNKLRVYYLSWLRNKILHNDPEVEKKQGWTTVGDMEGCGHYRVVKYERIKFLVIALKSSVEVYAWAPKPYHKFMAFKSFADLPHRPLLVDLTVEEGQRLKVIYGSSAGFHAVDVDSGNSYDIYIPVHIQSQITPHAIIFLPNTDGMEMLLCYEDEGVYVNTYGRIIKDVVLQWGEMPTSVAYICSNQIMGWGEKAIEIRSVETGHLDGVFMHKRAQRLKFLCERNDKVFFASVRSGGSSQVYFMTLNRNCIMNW
Mitogen-activated protein kinase kinase kinase 14 (Homo sapiens), sequence (Q99558 whole entry, looked up): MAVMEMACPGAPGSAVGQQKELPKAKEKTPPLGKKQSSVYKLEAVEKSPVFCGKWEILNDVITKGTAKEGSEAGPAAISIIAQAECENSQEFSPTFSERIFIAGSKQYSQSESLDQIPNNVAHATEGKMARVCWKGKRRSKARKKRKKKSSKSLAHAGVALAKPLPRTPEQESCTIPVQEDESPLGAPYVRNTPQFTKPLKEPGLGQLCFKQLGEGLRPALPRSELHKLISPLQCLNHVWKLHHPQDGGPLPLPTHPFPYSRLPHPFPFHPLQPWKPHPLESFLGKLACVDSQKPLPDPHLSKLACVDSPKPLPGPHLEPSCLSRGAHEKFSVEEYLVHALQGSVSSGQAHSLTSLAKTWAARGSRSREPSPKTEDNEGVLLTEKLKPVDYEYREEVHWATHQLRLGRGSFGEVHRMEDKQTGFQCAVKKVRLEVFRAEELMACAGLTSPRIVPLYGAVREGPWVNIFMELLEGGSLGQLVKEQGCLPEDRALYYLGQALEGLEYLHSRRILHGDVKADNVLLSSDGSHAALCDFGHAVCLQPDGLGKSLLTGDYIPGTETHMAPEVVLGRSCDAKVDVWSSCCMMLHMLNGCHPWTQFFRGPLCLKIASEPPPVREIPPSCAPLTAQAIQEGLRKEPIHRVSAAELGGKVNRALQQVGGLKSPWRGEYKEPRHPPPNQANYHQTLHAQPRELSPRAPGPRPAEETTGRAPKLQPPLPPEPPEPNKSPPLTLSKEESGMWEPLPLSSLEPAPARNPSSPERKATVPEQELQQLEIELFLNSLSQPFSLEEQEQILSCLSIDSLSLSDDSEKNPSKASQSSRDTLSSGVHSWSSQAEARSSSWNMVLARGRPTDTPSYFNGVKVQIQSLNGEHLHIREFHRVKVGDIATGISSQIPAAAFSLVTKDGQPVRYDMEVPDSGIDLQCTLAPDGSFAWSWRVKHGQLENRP
Mitogen-activated protein kinase kinase kinase kinase 5 (Homo sapiens), sequence (Q9Y4K4 whole entry, looked up): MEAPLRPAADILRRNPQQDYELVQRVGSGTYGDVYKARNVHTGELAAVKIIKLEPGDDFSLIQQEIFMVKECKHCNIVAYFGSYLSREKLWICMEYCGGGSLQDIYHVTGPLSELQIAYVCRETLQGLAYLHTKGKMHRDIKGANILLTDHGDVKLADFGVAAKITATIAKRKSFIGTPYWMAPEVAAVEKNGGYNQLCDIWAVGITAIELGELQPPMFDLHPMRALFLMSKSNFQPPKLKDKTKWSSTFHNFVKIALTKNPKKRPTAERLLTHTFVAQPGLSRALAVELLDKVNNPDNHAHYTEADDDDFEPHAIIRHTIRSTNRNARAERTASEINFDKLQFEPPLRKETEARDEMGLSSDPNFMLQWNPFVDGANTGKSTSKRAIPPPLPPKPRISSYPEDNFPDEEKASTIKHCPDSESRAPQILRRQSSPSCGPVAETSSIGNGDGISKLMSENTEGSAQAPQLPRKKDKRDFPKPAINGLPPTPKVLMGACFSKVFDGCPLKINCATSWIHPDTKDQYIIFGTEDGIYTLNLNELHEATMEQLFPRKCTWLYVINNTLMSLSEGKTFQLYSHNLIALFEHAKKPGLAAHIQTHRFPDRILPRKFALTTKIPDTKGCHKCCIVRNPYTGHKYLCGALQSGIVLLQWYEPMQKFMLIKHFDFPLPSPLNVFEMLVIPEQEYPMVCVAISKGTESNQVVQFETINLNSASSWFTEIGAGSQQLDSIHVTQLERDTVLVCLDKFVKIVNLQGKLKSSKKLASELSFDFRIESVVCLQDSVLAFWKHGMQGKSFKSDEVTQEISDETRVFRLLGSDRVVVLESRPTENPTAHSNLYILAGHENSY

With `CCNc1nc2ccc(C#CC(C)(C)O)cc2n1-c1ncnc(N)n1` the pKi [1] was 7.22 and the pKi [2] was less than 5.35.

Compound `CC(C)(O)C#Cc1ccc2cnn(-c3cc(N)ncn3)c2c1` has a pKi [1] of 5.89 and a pKi [2] of less than 5.35.

`COCCNc1nc2ccc(C#CC3(O)CCCCC3)cc2n1-c1ccnc(N)n1` showed an inhibition [3] greater than 60%, a pIC50 [4] of 7.44 and a fraction unbound [5] of 0.04. For the same compound, the pIC50 [6] was 6.01, the Activity [7] was 50% and the Activity [8] was 50%. For the same compound, the inhibition [9] was greater than 60%, the Activity (MDA-MB-436 [10]) was “inactive” and the Activity [11] was 50%. The pIC50 [12] was 6.90, the inhibition [13] was -4% and the solubility thermodynamic [14] was 6.3 µM (≈ 2.56 µg/mL). For the same compound, the logD [15] was 3.6, the Activity [16] was 50% and the inhibition [17] was 14%. The Papp A→B [18] was 22.2 ×10⁻⁶ cm/s, the Activity (MDA-MB-436 [19]) was “Active” and the Activity [20] was 50%. The inhibition [21] was -1%, the pIC50 [22] was 8.12 and the Activity (MDA-MB-436 [23]) was “Dose-dependent effect”. The inhibition [24] was greater than 60%, the solubility kinetic [25] was 30 µM (≈ 12.2 µg/mL) and the Activity (MCF-10A [26]) was “Active”. The Activity (MCF-10A [27]) was “Active”, the pIC50 [28] was less than 5.00 and the pIC50 (Ephrin type-B receptor 1) was less than 5.00. It also gave an inhibition [29] of 46%, an Activity [30] of 50% and an inhibition [31] of 5%. The inhibition [32] was 100%.

Compound `Cc1nc2ccc(C#CC3(O)COC3)cc2n1-c1ncnc(N)n1` has a pKi [1] of less than 5.54 and a pKi [2] of less than 5.35.

For `Cc1nc2ccc(C#CC(C)(C)CO)cc2n1-c1ncnc(N)n1`, the pKi [1] was less than 5.54 and the pKi [2] was less than 5.35.

`COCCNc1nc2ccc(C#CC(C)(C)O)cc2n1-c1ccnc(N)n1` gave an inhibition [33] of 32%, a pKi [1] of 6.85 and an inhibition [34] of 84%. For the same compound, the pKi [2] was less than 5.35, the inhibition [35] was 97% and the inhibition [36] was 40%. It also gave an inhibition [37] of 88% and an inhibition [38] of 31%.

`Cc1cc([C@](C)(O)C#Cc2ccc3nc(C)n(-c4ncnc(N)n4)c3c2)no1` gave a pKi [1] of 7.49 and a pKi [2] of less than 5.35.

With `Cc1nc2ccc(C#CC(C)(O)CC3CC3)cc2n1-c1ncnc(N)n1` (racemic) the pKi [1] was 6.17 and the pKi [2] was less than 5.35.

Source: ChEMBL document CHEMBL3124809, “Back pocket flexibility provides group II p21-activated kinase (PAK) selectivity for type I 1/2 kinase inhibitors” (J Med Chem, 2014)
